Assay results from ChEMBL document CHEMBL2216748 (J Med Chem, 2012).
Calls of active or inactive are those of the source. The rule behind the calls is not given here.

Experiments:
[1] = target: Adenosine kinase (Homo sapiens) (UniProt P55263); assay: (§1) Displacement of 3-(1-methyl-N-(pyridin-2-yl)-2-((4-(N-((S)-6,9,25-trioxo-29-((3aS,4S,6aR)-2-oxohexahydro-1H-thieno[3,4-d]imidazol-4-yl)-8-(4-(3-(trifluoromethyl)-3H-diazirin-3-yl)benzamido)-14,17,20-trioxa-5,10,24-triazanonacosyl)carbamimidoyl)phenylamino)methyl)-1H-benzo[d]imidazole-5-carboxamido)propanoic acid from ADK in human HepG2 cell lysate after 1 hr by capture compound based LC/MS analysis; format: cell-free
Adenosine kinase (Homo sapiens), sequence (P55263 2-362 limits assumed): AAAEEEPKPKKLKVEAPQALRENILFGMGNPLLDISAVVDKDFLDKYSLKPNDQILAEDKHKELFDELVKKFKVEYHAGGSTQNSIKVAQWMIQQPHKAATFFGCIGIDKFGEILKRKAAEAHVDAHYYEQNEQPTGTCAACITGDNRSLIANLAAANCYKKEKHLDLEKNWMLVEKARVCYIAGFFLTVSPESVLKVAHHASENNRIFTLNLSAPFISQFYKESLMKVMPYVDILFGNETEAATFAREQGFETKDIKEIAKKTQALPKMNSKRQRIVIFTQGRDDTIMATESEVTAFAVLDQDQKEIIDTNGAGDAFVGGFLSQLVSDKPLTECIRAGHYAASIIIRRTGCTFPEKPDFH
Outline: (§2)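 Capture compound MS: 400 μg HepG2 or K562 lysate in capture buffer, precleared with streptavidin beads 30 min at 4 °C. Competition controls preincubated 30 min at 4 °C with free drug (10 μL of 1 mM). Capture compound (10 μL of 50 μM) equilibrated 1 h at 4 °C, UV-irradiated 10 min, streptavidin bead pulldown, on-bead trypsin digestion, nanoLC-MS/MS. Spectral counts compared capture vs competition (t test). HepG2 in quadruplicate, K562 in duplicate.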

[2] = target: Heterogeneous nuclear ribonucleoproteins C1/C2 (Homo sapiens) (UniProt P07910); assay: as §1, with “HNRPC” for “ADK”; format: cell-free; outline: as §2
Heterogeneous nuclear ribonucleoproteins C1/C2 (Homo sapiens), sequence (P07910 whole entry): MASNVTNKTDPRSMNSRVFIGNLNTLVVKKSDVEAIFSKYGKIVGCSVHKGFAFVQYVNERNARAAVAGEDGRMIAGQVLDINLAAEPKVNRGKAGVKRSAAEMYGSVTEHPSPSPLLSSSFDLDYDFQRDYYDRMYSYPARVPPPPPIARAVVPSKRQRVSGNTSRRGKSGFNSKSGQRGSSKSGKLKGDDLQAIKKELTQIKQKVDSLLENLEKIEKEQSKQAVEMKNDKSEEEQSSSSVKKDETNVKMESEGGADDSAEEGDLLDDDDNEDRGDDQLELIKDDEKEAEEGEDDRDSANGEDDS

[3] = target: T1, Ribosyldihydronicotinamide dehydrogenase [quinone] (Homo sapiens) (UniProt P16083); assay: Displacement of (S)-N4-(2-(4-(4-(4-methyl-3-(4-(pyridin-3-yl)pyrimidin-2-ylamino)phenylcarbamoyl)benzyl)piperazin-1-yl)ethyl)-N1-(15-oxo-19-((3aS,4S,6aR)-2-oxohexahydro-1H-thieno[3,4-d]imidazol-4-yl)-4,7,10-trioxa-14-azanonadecyl)-2-(4-(3-(trifluoromethyl)-3H-diazirin-3-yl)benzamido)succinamide from human recombinant NQO2 after 1 hr by silver staining-based SDS PAGE analysis
T1 sequence (whole entry): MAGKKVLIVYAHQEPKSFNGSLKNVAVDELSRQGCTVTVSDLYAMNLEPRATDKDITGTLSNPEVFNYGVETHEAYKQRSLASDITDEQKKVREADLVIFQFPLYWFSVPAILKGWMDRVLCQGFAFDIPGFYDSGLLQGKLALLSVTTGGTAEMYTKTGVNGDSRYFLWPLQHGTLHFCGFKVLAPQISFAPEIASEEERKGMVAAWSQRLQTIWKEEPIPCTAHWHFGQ
Outline: (§3)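 Human recombinant NQO2 (1 μg) was preincubated 30 min at 4 °C with competitor, then capture compound was added at 5 μM final (competitors 100 μM final) and equilibrated 1 h at 4 °C. Samples were UV-irradiated 10 min, pulled down on streptavidin beads and resolved by silver-stained SDS-PAGE.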

[4] = target: T1, Ribosyldihydronicotinamide dehydrogenase [quinone] (Homo sapiens); assay: Displacement of (S)-N4-(4-(3-(2-((4-carbamimidoylphenylamino)methyl)-1-methyl-N-(pyridin-2-yl)-1H-benzo[d]imidazole-5-carboxamido)propanamido)butyl)-N1-(15-oxo-19-((3aS,4S,6aR)-2-oxohexahydro-1H-thieno[3,4-d]imidazol-4-yl)-4,7,10-trioxa-14-azanonadecyl)-2-(4-(3-(trifluoromethyl)-3H-diazirin-3-yl)benzamido)succinamide from human recombinant NQO2 after 1 hr by silver staining-based SDS PAGE analysis; outline: as §3
[5] = target: T1, Ribosyldihydronicotinamide dehydrogenase [quinone] (Homo sapiens); assay: (§4) Displacement of (S)-N4-(4-(3-(2-((4-carbamimidoylphenylamino)methyl)-1-methyl-N-(pyridin-2-yl)-1H-benzo[d]imidazole-5-carboxamido)propanamido)butyl)-N1-(15-oxo-19-((3aS,4S,6aR)-2-oxohexahydro-1H-thieno[3,4-d]imidazol-4-yl)-4,7,10-trioxa-14-azanonadecyl)-2-(4-(3-(trifluoromethyl)-3H-diazirin-3-yl)benzamido)succinamide from NQO2 in human HepG2 cell lysate at 100 uM after 1 hr by Western blot analysis; format: cell-free
Outline: (§5)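 NQO2 capture from HepG2 or K562 lysate, or from pooled human liver microsomes, with capture compound (1 h, 4 °C) after 30 min competitor preincubation. UV cross-linked 10 min and streptavidin pulldown. Detection by Western blot: anti-NQO2 1:500, then HRP anti-rabbit secondary 1:1000.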

[6] = target: T1, Ribosyldihydronicotinamide dehydrogenase [quinone] (Homo sapiens); assay: (§6) Displacement of 3-(1-methyl-N-(pyridin-2-yl)-2-((4-(N-((S)-6,9,25-trioxo-29-((3aS,4S,6aR)-2-oxohexahydro-1H-thieno[3,4-d]imidazol-4-yl)-8-(4-(3-(trifluoromethyl)-3H-diazirin-3-yl)benzamido)-14,17,20-trioxa-5,10,24-triazanonacosyl)carbamimidoyl)phenylamino)methyl)-1H-benzo[d]imidazole-5-carboxamido)propanoic acid from human recombinant NQO2 after 1 hr by silver staining-based SDS PAGE analysis; outline: as §3
[7] = target: T2, Hypoxia up-regulated protein 1 (Homo sapiens) (UniProt Q9Y4L1); assay: as §1, with “HYOU1” for “ADK”; format: cell-free; outline: as §2
T2 sequence (whole entry): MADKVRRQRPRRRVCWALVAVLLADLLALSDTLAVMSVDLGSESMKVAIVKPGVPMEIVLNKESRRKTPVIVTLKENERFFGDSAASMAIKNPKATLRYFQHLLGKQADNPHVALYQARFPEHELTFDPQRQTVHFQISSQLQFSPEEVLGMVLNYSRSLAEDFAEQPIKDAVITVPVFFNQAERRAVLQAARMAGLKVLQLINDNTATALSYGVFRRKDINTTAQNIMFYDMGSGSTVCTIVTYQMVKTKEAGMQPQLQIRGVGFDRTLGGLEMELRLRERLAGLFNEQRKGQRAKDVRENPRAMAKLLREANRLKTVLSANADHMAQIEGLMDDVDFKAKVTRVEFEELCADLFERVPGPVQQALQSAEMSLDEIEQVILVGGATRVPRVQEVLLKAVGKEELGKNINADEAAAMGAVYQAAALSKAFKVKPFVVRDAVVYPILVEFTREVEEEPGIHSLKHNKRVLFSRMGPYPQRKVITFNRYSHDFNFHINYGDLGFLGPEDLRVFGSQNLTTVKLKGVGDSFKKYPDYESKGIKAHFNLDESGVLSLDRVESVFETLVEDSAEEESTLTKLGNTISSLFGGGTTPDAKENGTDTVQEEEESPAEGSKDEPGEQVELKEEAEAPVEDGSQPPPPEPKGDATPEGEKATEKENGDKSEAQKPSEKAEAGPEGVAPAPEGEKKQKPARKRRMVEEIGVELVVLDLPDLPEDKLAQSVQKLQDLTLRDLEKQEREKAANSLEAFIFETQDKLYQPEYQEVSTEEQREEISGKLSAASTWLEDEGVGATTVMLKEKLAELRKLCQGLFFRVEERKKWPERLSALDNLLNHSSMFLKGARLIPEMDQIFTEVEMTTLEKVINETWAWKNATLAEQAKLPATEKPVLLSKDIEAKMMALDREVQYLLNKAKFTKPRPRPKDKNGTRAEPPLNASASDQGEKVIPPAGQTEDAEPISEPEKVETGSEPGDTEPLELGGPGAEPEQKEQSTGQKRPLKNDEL

[8] = target: T1, Ribosyldihydronicotinamide dehydrogenase [quinone] (Homo sapiens); assay: Displacement of (S)-N4-(4-(3-(2-((4-carbamimidoylphenylamino)methyl)-1-methyl-N-(pyridin-2-yl)-1H-benzo[d]imidazole-5-carboxamido)propanamido)butyl)-N1-(15-oxo-19-((3aS,4S,6aR)-2-oxohexahydro-1H-thieno[3,4-d]imidazol-4-yl)-4,7,10-trioxa-14-azanonadecyl)-2-(4-(3-(trifluoromethyl)-3H-diazirin-3-yl)benzamido)succinamide from NQO2 in human K562 cell lysate after 1 hr by capture compound based LC/MS analysis; format: cell-free; outline: as §2
[9] = target: T1, Ribosyldihydronicotinamide dehydrogenase [quinone] (Homo sapiens); assay: as §6, with “from NQO2 in” for “from”, “liver microsomes” for “recombinant NQO2”, “Western blot” for “silver staining-based SDS PAGE”; conditions: Microsome; outline: as §5
[10] = target: T1, Ribosyldihydronicotinamide dehydrogenase [quinone] (Homo sapiens); assay: as §4, with “K562” for “HepG2”; format: cell-free; outline: as §5
[11] = target: Histamine N-methyltransferase (Homo sapiens) (UniProt P50135); assay: as §1, with “HNMT” for “ADK”; format: cell-free; outline: as §2
Histamine N-methyltransferase (Homo sapiens), sequence (P50135 whole entry): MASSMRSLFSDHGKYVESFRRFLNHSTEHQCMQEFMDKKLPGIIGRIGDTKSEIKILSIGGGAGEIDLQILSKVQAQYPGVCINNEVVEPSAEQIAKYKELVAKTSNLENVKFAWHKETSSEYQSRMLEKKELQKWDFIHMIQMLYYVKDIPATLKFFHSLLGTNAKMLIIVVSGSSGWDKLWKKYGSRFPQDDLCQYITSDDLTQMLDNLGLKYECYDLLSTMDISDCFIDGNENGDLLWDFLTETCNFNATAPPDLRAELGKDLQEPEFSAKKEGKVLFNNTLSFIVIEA

[12] = Inhibition of human alpha thrombin using Boc-Val-Pro-Arg-AMC as substrate after 2 hrs by fluorometric analysis
Outline: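 Human α-thrombin at 5.5 ng/mL final with Boc-Val-Pro-Arg-AMC (15 μM) in 50 mM Tris pH 7.5, 150 mM NaCl, 0.05% Tween 20. Compound tested as 16 two-fold dilutions in DMSO, 2.5 mM to 75 nM. Incubated 2 h at room temperature; fluorescence read at ex 355, em 460 nm for percent inhibition.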

[13] = target: T1, Ribosyldihydronicotinamide dehydrogenase [quinone] (Homo sapiens); assay: Displacement of (S)-N4-(3-(3-(2-((4-carbamimidoylphenylamino)methyl)-1-methyl-N-(pyridin-2-yl)-1H-benzo[d]imidazole-5-carboxamido)propanamido)propyl)-N1-(15-oxo-19-((3aS,4S,6aR)-2-oxohexahydro-1H-thieno[3,4-d]imidazol-4-yl)-4,7,10-trioxa-14-azanonadecyl)-2-(4-(3-(trifluoromethyl)-3H-diazirin-3-yl)benzamido)succinamide from NQO2 in human HepG2 cell lysate after 1 hr by capture compound based LC/MS analysis; outline: as §2
[14] = target: T1, Ribosyldihydronicotinamide dehydrogenase [quinone] (Homo sapiens); assay: as §4, with “liver microsomes” for “HepG2 cell lysate at 100 uM”; conditions: Microsome; outline: as §5

Activity [1]: Active
Activity [2]: Active
Activity [3]: Active
Activity [4]: Active
Activity [5]: Active
Activity [6]: Active
Activity [7]: Active
Activity [8]: Active
Activity [9]: Active
Activity [10]: Active
Activity [11]: Active
IC50 [12]: 13.8 nM
Activity [13]: Active
Activity [14]: Active
SMILES: Cn1c(CNc2ccc(C(=N)N)cc2)nc2cc(C(=O)N(CCC(=O)O)c3ccccn3)ccc21 [DABIGATRAN]
